Rpn11 inh – Rpn11 (PSMD14) deubiquitinase inhibitors, primary screen, biochemical, fluorescence polarization, uHTS; AID 588493, 2011; human 26S proteasome, Ub4-pepOG fluorescence polarization; 20S core pre-blocked with epoxomicin; actives 0.59% (n = 360,000); 26S proteasome non-ATPase regulatory subunit 14 (Homo sapiens), O00487; inhibition, % at 20 µM;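 active means inhibition at 20 µM, scaled to each plate's controls, above about 33%, limit read from the data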
Target sequence (O00487 whole entry, looked up): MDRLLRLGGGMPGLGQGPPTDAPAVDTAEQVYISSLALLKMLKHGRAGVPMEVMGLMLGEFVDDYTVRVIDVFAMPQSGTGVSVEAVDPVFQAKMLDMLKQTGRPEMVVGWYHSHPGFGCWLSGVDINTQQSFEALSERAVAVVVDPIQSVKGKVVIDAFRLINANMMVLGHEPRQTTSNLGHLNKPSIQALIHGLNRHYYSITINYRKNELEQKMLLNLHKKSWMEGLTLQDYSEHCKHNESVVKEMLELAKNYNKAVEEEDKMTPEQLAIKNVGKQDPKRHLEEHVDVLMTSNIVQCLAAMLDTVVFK
CSN deneddyl inh – inhibitors of CSN-mediated cullin deneddylation, primary screen, biochemical, fluorescence polarization, uHTS; COP9 signalosome complex subunit 5 (Homo sapiens), Q92905; Purified CSN, SCF-Nedd8-OG deneddylation; inhibition, % at 12.5 µM; actives 0.38% (n = 360,000);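 active means pattern-corrected inhibition above about 35%, with an unprinted fluorescence ratio check between 0.5 and 1.5, limit read from the data, passing the limit was not always enough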;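 further: 0% = enzyme with substrate and 100% = substrate without enzyme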
Target sequence (Q92905 whole entry, looked up, one chain of several): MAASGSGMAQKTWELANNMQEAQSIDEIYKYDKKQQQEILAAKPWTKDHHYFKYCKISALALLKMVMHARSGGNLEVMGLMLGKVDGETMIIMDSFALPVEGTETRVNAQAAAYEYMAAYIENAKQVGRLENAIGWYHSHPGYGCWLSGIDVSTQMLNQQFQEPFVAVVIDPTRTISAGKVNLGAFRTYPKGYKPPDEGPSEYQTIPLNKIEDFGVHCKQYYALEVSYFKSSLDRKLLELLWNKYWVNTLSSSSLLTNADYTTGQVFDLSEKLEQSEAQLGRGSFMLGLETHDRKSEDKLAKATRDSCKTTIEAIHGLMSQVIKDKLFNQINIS
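Material: purified human Csn5 enzyme expressed in HEK293T cells / Medium: Tris buffer pH 7.5, NaCl, DTT, Tween-20, trehalose, ovalbumin / Compound dosing: 12.5 µM single point / Schedule: 90 min incubation of compound, enzyme and substrate at room temperature / Signal: fluorescence polarization of the substrate / Control set: no-enzyme wells high, enzyme-with-substrate wells low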
Tb MetRS inh – T. brucei MetRS inhibitors, primary screen, biochemical, luminescence. actives 0.4% (n = 360,000). inhibition, % at 11.9 µM. methionyl-tRNA synthetase (Trypanosoma brucei brucei). purified T. brucei MetRS, ATP depletion, Kinase-Glo luminescence;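 active means inhibition above a per-plate cutoff of the control wells' mean inhibition plus 3 SD, cut at about 5.5% in these data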;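 further: 0% = DMSO wells median and 100% = median of wells with control inhibitor compound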
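Measured by: Kinase-Glo luciferase luminescence reporting remaining unconsumed ATP. Material: purified T. brucei MetRS enzyme. Doses: 11.9 µM compound single dose, 0.9% DMSO. Medium: HEPES buffer containing pyrophosphatase, BSA, spermine, DTT. Times: 15 min preincubation, 2 h reaction, all 25 °C. Reagent: methionine, ATP and bulk E. coli tRNA.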
Neddylation inh – inhibitors of cullin neddylation, primary screen, biochemical, TR-FRET, uHTS, NAE and Ubc12. inhibition, % at 25 µM. actives 0.58% (n = 360,000). AID 651699, 2012; in the data active means inhibition above about 36%
PREPL inhibitor – PREPL enzyme inhibitors, primary screen, biochemical, fluorescence polarization. Prolyl endopeptidase-like (Homo sapiens), Q4J6C6. recombinant PREPL, fluorescence polarization activity-based probe. inhibition, % at 5.96 µM. actives 0.68% (n = 320,000); in the data active means inhibition above about 43%;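 further: 0% = enzyme with DMSO and 100% = wells lacking enzyme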
HNF4A DNA FP – change in binding of human HNF4A to DNA, primary screen, biochemical, fluorescence polarization, FITC-DNA; Hepatocyte nuclear factor 4-alpha (Homo sapiens), P41235; actives 0.3% (n = 360,000); 1 h; activity change, % at 10 µM; in the data active means activity change above about 30%, passing the limit was not always enough
TbMetRS confirm – T. brucei MetRS inhibitors, confirmation, biochemical, luminescence | shares compounds with Tb MetRS inh | T. brucei MetRS enzyme, luminescence (ATP depletion) | inhibition, % at 11.9 µM | actives 93% (n = 1,400) | AID 624412, 2012; in the data active means inhibition above about 7%
Jurkat cytotox – Jurkat T cell cytotoxicity, cytotoxicity control for T. brucei MetRS inhibitor project, luminescence, high throughput; shares compounds with Tb MetRS inh; Jurkat cells viability, ATP luminescence; inhibition, % at 8.3 µM; actives 12% (n = 1,400); AID 624413, 2012; in the data active means inhibition above about 15%;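 further: 0% = vehicle and 100% = reference inhibitor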
TbMetRS FP orth – T. brucei MetRS inhibitors, orthogonal assay for T. brucei MetRS inhibitor project, biochemical, fluorescence polarization | inhibition, % at 11.9 µM | actives 44% (n = 1,400) | purified T. brucei MetRS | shares compounds with Tb MetRS inh; in the data active means inhibition above about 17%;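 further: 0% = vehicle wells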
* hit, by the source's call; x = not tested or not shown. Hits are enriched below; roughly 2.4% of the tested compounds scored in any of these assays.

SMILES | Rpn11 inh | CSN deneddyl inh | Tb MetRS inh | Neddylation inh | PREPL inhibitor | HNF4A DNA FP | TbMetRS confirm | Jurkat cytotox | TbMetRS FP orth
COc1cccc(CC(Cc2nc3ccccc3[nH]2)c2nc3ccccc3[nH]2)c1 (stereo unspecified) | -4 | -16 | 9.3* | 9 | 25 | -6 | 12* | 5 | 5
COc1ccc(C(CNC(=O)Nc2ccc(Cl)cc2)N2CCN(C)CC2)cc1 (stereo unspecified) | -3 | 2 | 15* | -1 | 10 | 2 | 39* | 4 | 17*
O=C(COc1ccc(F)cc1)N1CCC(Cc2ccccc2)CC1 | 3 | -6 | 1 | -4 | -1 | 3 | x | x | x
CC/C(=N/O)C(=O)c1ccc(Br)cc1 | 11 | 0 | 6.2* | 6 | 2 | 4 | 19* | -3 | 11
Cc1ccc2nc(SCc3nnc(-c4ccccc4Br)o3)[nH]c2c1 | 5 | -4 | 7.8* | 4 | -22 | 0 | 11* | 5 | 7
N#Cc1c(NCCCO)nc(NCc2ccccc2)c2c1CCN(Cc1ccccc1)C2 | -23 | 6 | 42* | x | 24 | 1 | 36* | 0 | 19*
COc1ccc(NS(=O)(=O)c2cccc(C(=O)N3CCN(S(=O)(=O)c4ccccc4)CC3)c2)cc1 | -5 | 1 | 0 | 13 | x | 0 | x | x | x
O=S1(=O)N[C@H](Cc2ccccc2)COc2cc(N3CCC[C@@H]3CO)ccc21 | x | -1 | -1 | 10 | x | 0 | x | x | x
CC(C)NC(=O)CCCOc1ccc(Cl)cc1Cl | -1 | -1 | 6.3* | -17 | 2 | -1 | 11* | -11 | -2
COc1ccc(NC(=O)C(c2ccccc2F)n2c(=O)c(-c3cc4ccccc4[nH]3)nc3ccccc32)cc1 (stereo unspecified) | x | -2 | 0 | x | x | 3 | x | x | x
Cc1cn([C@H]2C[C@H](O)[C@@H](/C=C/C(=O)NCCC(C)C)O2)c(=O)[nH]c1=O | 8 | 0 | 0 | -1 | x | -1 | x | x | x
O=C1c2cccc(NCCNCCO)c2C(=O)c2cccc(NCCNCCO)c21 | 5 | -2 | -1 | -48 | x | 42 | x | x | x
N#C/C(=C\c1ccc(Cl)cc1)c1nc(-c2ccco2)cs1 | 1 | -12 | -1 | 7 | -2 | -2 | x | x | x
O=C(Cc1ccc(Cl)cc1)Nc1ccc(Br)cc1 | 3 | 5 | 6.1* | -4 | 4 | 2 | 11* | 5 | 6
COc1ccc(C(=O)N2CCOCC2)cc1Br | 3 | 8 | 0 | -3 | 6 | 3 | x | x | x
CCCCn1c(=NC(=O)c2cccnc2)c(C(=O)OCC)cc2c(=O)n3ccccc3nc21 | -3 | -1 | 0 | x | x | -2 | x | x | x
CCOC(=O)CNC(=O)C1CCCc2c1[nH]c1ccc(Cl)cc21 (stereo unspecified) | -2 | 0 | 12* | 8 | 10 | -2 | 20* | 0 | 4
Cn1c(=O)c2nc(Cl)c(-c3ccccc3)nc2n(C)c1=O | 1 | 5 | 0 | 11 | 1 | 0 | x | x | x
CN(Cc1ccccc1)C(=O)Cn1nnc(-c2ccccc2)c1COc1ccccc1 | 0 | 4 | 0 | -2 | x | -4 | x | x | x
Cc1[nH]c2ccc(Br)cc2c(=O)c1CN1CCCCC1 | -3 | -4 | 34* | 6 | 6 | 5 | 55* | -7 | 27*
N#Cc1nc(COc2ccc(Cl)cc2)oc1NCc1ccc2c(c1)OCO2 | -2 | -1 | 5.7* | 8 | -11 | 0 | 9.8* | 1 | 12
Cc1cc(NC(=O)CCNS(=O)(=O)c2cc(Br)cnc2N)ccc1Br | 8 | 3 | 31* | 10 | -5 | -2 | 47* | 6 | 29*
Cc1ccccc1CCNC(=O)c1cc(C2CC2)nc2c1cnn2C(C)C | 3 | -2 | 1 | x | 5 | -4 | x | x | x
COc1ccc(C(=O)N/N=C/c2ccc(N(C)c3ccccc3)cc2)cc1 | -2 | -3 | -1 | x | 38 | -2 | x | x | x
O=C(COc1ccc(Cl)cc1Cl)N/N=C/c1ccc[nH]1 | 2 | -2 | 6.6* | 3 | 26 | -1 | 36* | 1 | 27*
SMILES | Rpn11 inh | CSN deneddyl inh | Tb MetRS inh | Neddylation inh | PREPL inhibitor | HNF4A DNA FP | TbMetRS confirm | Jurkat cytotox | TbMetRS FP orth
COc1ccc(CN2CCN(Cc3c[nH]c4ccccc34)CC2CCO)c(F)c1 (stereo unspecified) | 4 | -1 | 22* | 1 | 8 | 0 | 42* | 3 | 14
Cc1ccc2nc(C)c(CN3CCN(c4ccc([N+](=O)[O-])cc4Cl)CC3)n2c1 | 6 | 3 | 26* | -22 | 23 | 2 | 44* | 47* | 25*
Cc1ccc(C(=O)N/C(=C\c2ccc(-c3ccc([N+](=O)[O-])cc3)o2)C(=O)NC2CCS(=O)(=O)C2)cc1 (stereo unspecified) | x | 31 | 0 | -11 | 2 | 26 | x | x | x
CCOc1ccc(CN2CCN(Cc3cc4ccccc4[nH]3)CC2CCO)cc1 (stereo unspecified) | 12 | 6 | 14* | 20 | x | 9 | 26* | 5 | 13
COc1ccc(C(=O)c2[nH]c(N)c(C(=O)NCCc3c[nH]c4ccccc34)c2-c2c(F)cccc2Cl)cc1 | x | 0 | -1 | 14 | x | -3 | x | x | x
S=c1nc(-c2sccc2OCc2ccc(Cl)cc2Cl)[nH][nH]1 | -1 | 6 | 8.6* | 23 | -3 | 6 | 13* | 1 | 0
Cc1ccc(C)c(S(=O)(=O)NC(C)C(=O)NCc2ccccn2)c1 (stereo unspecified) | 3 | 1 | 0 | -4 | 15 | -7 | x | x | x
COc1cccc(-c2nc(CS(=O)(=O)CC(=O)Nc3cc(OC)ccc3OC)c(C)o2)c1 | -4 | 3 | 0 | -3 | 18 | 4 | x | x | x
COc1ccc(Cc2c(-c3ccc(C)cc3)nc3c4ccccc4ccn23)c(C)c1 | 15 | 1 | 0 | 13 | x | 12 | x | x | x
Cc1n[nH]c(C)c1S(=O)(=O)N1CCc2ccccc2C1 | 2 | -1 | 0 | -2 | 6 | -2 | x | x | x
